Measurements taken from the RNAGym collection of RNA variant scans (doi:10.1126/science.aae0568).
This sample holds only a part of the variants without activity.

B1: tRNA (parent)
chain: GUUCCGUUGGCGUAAUGGUAACGCGUCUCCCUCCUAAGGAGAAGACUGCGGGUUCGAGUCCCGUACGGAACG

Variants of: B1
Assay: yeast fitness relative to wild type (ratio to wild type); higher = fitter; tRNA-Arg(CCU), competitive growth, 37 C, YPD
Procedure, shortened: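 Variants of the tRNA-Arg(CCU) gene, chemically synthesised with a 3% per-site mutation rate at 69 sites, were placed at the native genomic locus in Saccharomyces cerevisiae. The pooled strains were competed in YPD at 37°C for 24 hours in six parallel replicates. Gene amplicons from the start population and from each end population were read by 100-nucleotide paired-end sequencing. Darwinian fitness relative to wild type came from changes in genotype frequencies; genotypes needed ≥ 100 starting reads, and estimates < 0.5 were set to 0.5.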

Row | Variant | yeast fitness
1 | A40G C46U U64C | 0.607
2 | G39C C60G G67C | ≤ 0.5
3 | G39C C49G A65U | ≤ 0.5
4 | A40G C46U U53G | ≤ 0.5
5 | A40G A57U | 0.624
6 | G38C G48A | 0.744
7 | A40U A42G | 0.983
8 | A40U U54C C62U | 0.528
9 | G38C G63C A65G | ≤ 0.5
10 | G38U C46A | 0.783
11 | G39A U47A G68C | 0.597
12 | A40C C46G | 0.975
13 | A40C A57U | 0.789
14 | A40C A57C | 0.637
15 | A40U C55A G68U | ≤ 0.5
16 | G39A C46U | 0.978
17 | G39A A40C C60U G68U | ≤ 0.5
18 | G39C A45G | 0.661
19 | A40U G52C C60G | ≤ 0.5
20 | G39A G56C C66A | ≤ 0.5
21 | G39C G52A G68A | ≤ 0.5
22 | G38C G48A C61A G67C | ≤ 0.5
23 | G41A U54A | 0.674
24 | A40G A65G | 0.984

Row | Variant | yeast fitness
25 | A40G A65C | 0.858
26 | A40G A65U | 0.813
27 | G39C G51C C55G | ≤ 0.5
28 | A40G C62U C66G A69C | ≤ 0.5
29 | G39C A42C C62U A69C | ≤ 0.5
30 | G41A A43G C66A | ≤ 0.5
31 | G38C U54A A65C | 0.567
32 | A40G A42G | 0.986
33 | G41A G67U A69C | ≤ 0.5
34 | G38U G63A | 0.743
35 | G41A A43G C60U A70C | 0.542
36 | G41A U59G A69C | ≤ 0.5
37 | G39U A40C C66A A69U | 0.642
38 | G38C C60A A70G | 0.582
39 | G39C A43G A57C | ≤ 0.5
40 | G39U A70C | 0.811
41 | G39A G52C | 0.612
42 | A40U G63A | 0.721
43 | A40U G63C | 0.729
44 | A40C G41A U47A G67C | 0.637
45 | A40C G68A | 0.933
46 | A40G G48A | 1.01
47 | A40G G48C | 0.866
48 | G41A G67C | 0.775

Row | Variant | yeast fitness
49 | G39C G48C | 0.688
50 | G38C G41C C66U | ≤ 0.5
51 | G38C C62A G67C | ≤ 0.5
52 | G38C G67A | 0.769
53 | G38C G67U | 0.549
54 | A40U A43U C60U C62U C66U | ≤ 0.5
55 | G39A U53A A70G | ≤ 0.5
56 | G39C A43G G48C G50A | ≤ 0.5
57 | G41A G51A C66A | ≤ 0.5
58 | A40G C49U U59A | 0.572
59 | A40U U54A | 0.576
60 | A40U U54C | 0.802
61 | G39C C46G A70U | 0.603
62 | G38C G39A A43C C60G A65C | 0.518
63 | A40G C46U C60G C66G | ≤ 0.5
64 | G41A U53G U59A C62G | ≤ 0.5
65 | A40U A45C | 0.871
66 | G38C G50A U64C | 0.832
67 | G38C G51A A57U | ≤ 0.5
68 | G41A C61A | 0.742
69 | G41A G63C | 0.715
70 | G41A G63A | 0.893
71 | G38C G44C C46A | 0.814
72 | G38C U64A C66U | ≤ 0.5

Row | Variant | yeast fitness
73 | G39A A57C | 0.663
74 | G38C C61U | 0.646
75 | A40G G41A A42C A43G G44A A70U | ≤ 0.5
76 | G41A A45G G56A | 0.582
77 | A40U A45U G67C | 0.582
78 | G38C G41A C55U G67C | ≤ 0.5
79 | G39C C55G U59A G63A | ≤ 0.5
80 | G38C C46G G51C A57C C61U | ≤ 0.5
81 | G41A A42U G50C A70G | ≤ 0.5
82 | G39U | 1
83 | G39A | 0.986
84 | G39C | 0.93
85 | A40G C61U A70U | 0.612
86 | A40G A69U | 1.06
87 | G39A U64C | 1.01
88 | A40C A42U | 0.782
89 | A40C A42C | 0.619
90 | A40U A42G C55A | ≤ 0.5
91 | A40U U47C A69U | 0.815
92 | G41A C55G C66U | ≤ 0.5
93 | G38U G51C | ≤ 0.5
94 | A40U C66G | 0.71
95 | A40U C66U | 0.904
96 | A40C A42U C49G | 0.624

Row | Variant | yeast fitness
97 | A40U C49U C62A C66A | ≤ 0.5
98 | A40G C46G U53G U64G | ≤ 0.5
99 | A40C A57U G58A | 0.644
100 | A40U G52A C60U G63C | 0.661
101 | G39C A43C A45G C60G | ≤ 0.5
102 | A40G A45C | 0.846
103 | G41A A43G C60U | 0.507
104 | G39A C61U C62A | 0.558
105 | A40G A42G A43G U59C | ≤ 0.5
106 | A40U A42C C66A | ≤ 0.5
107 | G41A G48C C49U G68A | ≤ 0.5
108 | A40U A43G A65U | 0.675
109 | A40C A45C | 0.616
110 | G38U C60A | 0.541
111 | A40G C46A | 1.04
112 | A40G G41A C55U | ≤ 0.5
113 | G41A C60G G67A | 0.534
114 | A40U U64A | 0.675
115 | A40G U64A | 0.737
116 | A40G C55U G56A U64G A69U | ≤ 0.5
117 | A40C G56A A70G | 0.556
118 | G41C A57U U64C | ≤ 0.5
119 | G39C A70C | 0.769
120 | G39C A70U | 0.873

Row | Variant | yeast fitness
121 | G39C A70G | 0.915
122 | A40U U53C | 0.735
123 | A40C A69G | 0.985
124 | G39A A70G | 0.871
125 | G39A A70U | 0.915
126 | A40U C49G A70U | 0.535
127 | G41C A57U G63A | 0.567
128 | G38C U53C A57U | ≤ 0.5
129 | A40C C66U | 0.895
130 | G39C U47A G58A G63A | ≤ 0.5
131 | A40G G52A G56U | ≤ 0.5
132 | A40G G44C A57G C60A | ≤ 0.5
133 | G39C C55G C66U | ≤ 0.5
134 | G41A A42C A65C | 0.565
135 | A40G U53A G63A | ≤ 0.5
136 | A40C A45C A65G G68U | ≤ 0.5
137 | A40U U47C A65C | 0.534
138 | G41A G44C C61G | ≤ 0.5
139 | G41A G50A C60U C66G | ≤ 0.5
140 | G39C G48C C62G | ≤ 0.5
141 | G39C C49A G51A | ≤ 0.5
142 | G38U A69C | 0.892
143 | G41A C62A | 0.777
144 | G41A C62U | 0.844

Row | Variant | yeast fitness
145 | G41C C46A C55G | ≤ 0.5
146 | A40G A43U | 0.995
147 | A40G A43G | 0.787
148 | A40G A43C | 1.04
149 | A40U G56A G58C | 0.786
150 | G39A C61G A70U | ≤ 0.5
151 | G39A C61G | 0.585
152 | A40C A43G C60U C61U | ≤ 0.5
153 | A40C A43C | 1.04
154 | G39C A43C A45G | ≤ 0.5
155 | A40U A43C G52A | 0.667
156 | A40U A57G U59C U64G | ≤ 0.5
157 | A40U G44C | 0.954
158 | A40U G67A | 0.82
159 | G39A C46U U59A A70C | ≤ 0.5
160 | A40G C62U C66A A70C | 0.563
161 | A40U C49U C62U A69G | 0.904
162 | A40G A43U C46G C49G C62U | 0.532
163 | A40G G58C C61G A65C | ≤ 0.5
164 | G39A A42C C66U | 0.542
165 | A40G C46A C61U G67A | ≤ 0.5
166 | G38C C60U | 0.571
167 | G38C C60G | 0.567
